Experimental data taken from ChEMBL document CHEMBL6121033, “N-Arylsulfonylated C-Homoaporphines as a New Class of Antiplatelet and Antimicrobial Agents” (ACS Med Chem Lett, 2025).
≈ marks a conversion by molar mass, not a printed value. Calls of active or inactive are those of the source. No cut-off for these calls is given here.

Assays:
Bacillus subtilis = assay: Antibacterial activity against Bacillus subtilis MTCC 10619 assessed as inhibition of bacterial growth incubated for 24 hrs by serial dilution method; format: functional
Outline: (§1)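 MIC found by serial dilution, with ampicillin as positive control. Strains were Gram-negative E. coli MTCC 443 and Gram-positive B. subtilis MTCC 10619. A first agar diffusion screen of all compounds and the control was run at a fixed 100 μg/mL.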

Plasma [1] = assay: Antiplatelet aggregation activity in rabbit platelet-rich plasma assessed as inhibition of arachidonic acid-induced platelet aggregation by turbidimetric based Lumi-aggregometry; format: functional; conditions: Oryctolagus cuniculus
Aspergillus niger [2] = assay: Antifungal activity against Aspergillus niger assessed as inhibition of fungal growth by agar well diffusion method; format: functional
Escherichia coli = assay: Antibacterial activity against Escherichia coli MTCC 443 assessed as inhibition of bacterial growth incubated for 24 hrs by serial dilution method; format: functional; outline: as §1
Trichoderma reesei [3] = assay: Antifungal activity against Trichoderma reesei assessed as inhibition of fungal growth by agar well diffusion method; format: functional
Macrophomina phaseolina = assay: Antifungal activity against Macrophomina phaseolina assessed as inhibition of fungal growth by agar well diffusion method; format: functional
Plasma [4] = assay: Potency index, ratio of Acetylsalicylic acid IC50 to test compound IC50 for antiplatelet aggregation activity in rabbit platelet-rich plasma assessed as inhibition of arachidonic acid-induced platelet aggregation by turbidimetric aggregometry analysis; format: functional, Oryctolagus cuniculus
Trichoderma reesei [5] = assay: Potency index, ratio of Ketaconazole MIC to test compound MIC for antifungal activity against Trichoderma reesei assessed as inhibition of fungal growth by agar well diffusion method; format: functional
Aspergillus niger [6] = assay: Potency index, ratio of Ketaconazole MIC to test compound MIC for antifungal activity against Aspergillus niger assessed as inhibition of fungal growth by agar well diffusion method; format: functional

Compound | MIC (Bacillus subtilis) [µg/mL] | IC50 (Plasma [1]) [µg/mL] | MIC (Aspergillus niger [2]) [µg/mL] | MIC (Escherichia coli) [µg/mL] | MIC (Macrophomina phaseolina) [µg/mL] | MIC (Trichoderma reesei [3]) [µg/mL] | Activity (Trichoderma reesei [3]) | Ratio (Plasma [4]) | Activity (Aspergillus niger [2]) | Ratio IC50 (Plasma [4]) | Activity (Macrophomina phaseolina) | Activity (Bacillus subtilis) | Ratio (Trichoderma reesei [5]) | Activity (Escherichia coli) | Ratio (Aspergillus niger [6])
COc1cc2c(cc1OC)-c1c(OC)c(OC)cc3c1C(CC2)N(S(=O)(=O)c1ccccc1)CC3 (stereo not given) | 50 (≈ 101 µM) | 15 (≈ 30.3 µM) | 25 (≈ 50.4 µM) | 12.5 (≈ 25.2 µM) | – | – | inactive | ~3 | – | – | inactive | – | – | – | –
COc1cc2c(cc1OC)-c1c(OC)c(OCc3ccccc3)cc3c1C(CC2)N(S(=O)(=O)c1ccc([N+](=O)[O-])cc1)CC3 (stereo not given) | – | 30 (≈ 48.6 µM) | 50 (≈ 81.1 µM) | 12.5 (≈ 20.3 µM) | 12.5 (≈ 20.3 µM) | 6.25 (≈ 10.1 µM) | – | – | – | – | – | inactive | 1 | – | –
COc1cc2c(cc1OC)-c1c(OC)c(OC)cc3c1C(CC2)N(S(=O)(=O)c1cccc(C)c1)CC3 (stereo not given) | 25 (≈ 49.1 µM) | 12.7 (≈ 24.8 µM) | 12.5 (≈ 24.5 µM) | 6.25 (≈ 12.3 µM) | – | 12.5 (≈ 24.5 µM) | – | ~3 | – | – | inactive | – | – | – | 1
CC1(C)S[C@@H]2[C@H](NC(=O)[C@H](N)c3ccccc3)C(=O)N2[C@H]1C(=O)O [AMPICILLIN] | 25 (≈ 71.5 µM) | – | – | 12.5 (≈ 35.8 µM) | – | – | – | – | – | – | – | – | – | – | –
COc1cc2c(cc1OC)-c1c(OC)c(OC)cc3c1C(CC2)N(S(=O)(=O)c1ccc(C(C)(C)C)cc1)CC3 (stereo not given) | 12.5 (≈ 22.7 µM) | 36.7 (≈ 66.4 µM) | 100 (≈ 181 µM) | 3.12 (≈ 5.66 µM) | 6.25 (≈ 11.3 µM) | – | inactive | – | – | – | – | – | – | – | –
CC(=O)Oc1ccccc1C(=O)O [ASPIRIN] | – | 21.3 (≈ 118 µM) | – | – | – | – | – | – | – | – | – | – | – | – | –
CC(=O)N1CCN(c2ccc(OCC3COC(Cn4ccnc4)(c4ccc(Cl)cc4Cl)O3)cc2)CC1 (stereo not given) [KETOCONAZOLE] | – | – | 12.5 (≈ 23.5 µM) | – | 12.5 (≈ 23.5 µM) | 6.25 (≈ 11.8 µM) | – | – | – | – | – | – | – | – | –
COc1cc2c(cc1OC)-c1c(OCc3ccccc3)c(OC)cc3c1C(CC2)N(S(=O)(=O)c1ccc(C(C)(C)C)cc1)CC3 (stereo not given) | – | 35 (≈ 55.7 µM) | 12.5 (≈ 19.9 µM) | 6.25 (≈ 9.96 µM) | – | – | inactive | – | – | – | inactive | inactive | – | – | 1
COc1cc2c(cc1OC)-c1c(OCc3ccccc3)c(OC)cc3c1C(CC2)N(S(=O)(=O)c1ccc([N+](=O)[O-])cc1)CC3 (stereo not given) | 12.5 (≈ 20.3 µM) | 32.7 (≈ 53 µM) | 25 (≈ 40.5 µM) | 50 (≈ 81.1 µM) | 12.5 (≈ 20.3 µM) | – | inactive | – | – | – | – | – | – | – | –
COc1cc2c(cc1OC)-c1c(OC)c(OC)cc3c1C(CC2)N(S(=O)(=O)c1ccc([N+](=O)[O-])cc1)CC3 (stereo not given) | – | 30 (≈ 55.5 µM) | 50 (≈ 92.5 µM) | – | 12.5 (≈ 23.1 µM) | – | inactive | – | – | – | – | inactive | – | inactive | –

Continued, in another order:

MIC (Bacillus subtilis) [µg/mL] | IC50 (Plasma [1]) [µg/mL] | MIC (Aspergillus niger [2]) [µg/mL] | MIC (Escherichia coli) [µg/mL] | MIC (Macrophomina phaseolina) [µg/mL] | MIC (Trichoderma reesei [3]) [µg/mL] | Compound | Activity (Trichoderma reesei [3]) | Ratio (Plasma [4]) | Activity (Aspergillus niger [2]) | Ratio IC50 (Plasma [4]) | Activity (Macrophomina phaseolina) | Activity (Bacillus subtilis) | Ratio (Trichoderma reesei [5]) | Activity (Escherichia coli) | Ratio (Aspergillus niger [6])
100 (≈ 177 µM) | 9.6 (≈ 17 µM) | 25 (≈ 44.4 µM) | 25 (≈ 44.4 µM) | 12.5 (≈ 22.2 µM) | – | COc1cc2c(cc1OC)-c1c(OC)c(OC)cc3c1C(CC2)N(S(=O)(=O)c1cccc(C(F)(F)F)c1)CC3 (stereo not given) | inactive | ~3 | – | – | – | – | – | – | –
25 (≈ 42.7 µM) | 10.5 (≈ 17.9 µM) | – | 50 (≈ 85.4 µM) | 50 (≈ 85.4 µM) | 25 (≈ 42.7 µM) | COc1cc2c(cc1OC)-c1c(OC)c(OCc3ccccc3)cc3c1C(CC2)N(S(=O)(=O)c1cccc(C)c1)CC3 (stereo not given) | – | – | inactive | >2 | – | – | – | – | –
– | 12.7 (≈ 22.1 µM) | 6.25 (≈ 10.9 µM) | – | – | – | COc1cc2c(cc1OC)-c1c(OCc3ccccc3)c(OC)cc3c1C(CC2)N(S(=O)(=O)c1ccccc1)CC3 (stereo not given) | inactive | ~3 | – | – | inactive | inactive | – | inactive | –
25 (≈ 39.1 µM) | 8 (≈ 12.5 µM) | 25 (≈ 39.1 µM) | 6.25 (≈ 9.77 µM) | 12.5 (≈ 19.5 µM) | 25 (≈ 39.1 µM) | COc1cc2c(cc1OC)-c1c(OCc3ccccc3)c(OC)cc3c1C(CC2)N(S(=O)(=O)c1cccc(C(F)(F)F)c1)CC3 (stereo not given) | – | ~3 | – | – | – | – | – | – | –
6.25 (≈ 9.77 µM) | 7 (≈ 10.9 µM) | – | 6.25 (≈ 9.77 µM) | – | 6.25 (≈ 9.77 µM) | COc1cc2c(cc1OC)-c1c(OC)c(OCc3ccccc3)cc3c1C(CC2)N(S(=O)(=O)c1cccc(C(F)(F)F)c1)CC3 (stereo not given) | – | – | inactive | 3 | inactive | – | 1 | – | –
3.12 (≈ 5.34 µM) | 12.7 (≈ 21.6 µM) | 12.5 (≈ 21.3 µM) | 3.12 (≈ 5.34 µM) | 25 (≈ 42.7 µM) | 12.5 (≈ 21.3 µM) | COc1cc2c(cc1OC)-c1c(OCc3ccccc3)c(OC)cc3c1C(CC2)N(S(=O)(=O)c1cccc(C)c1)CC3 (stereo not given) | – | ~3 | – | – | – | – | – | – | 1
25 (≈ 39.8 µM) | 35 (≈ 55.7 µM) | 6.25 (≈ 9.96 µM) | – | 25 (≈ 39.8 µM) | 50 (≈ 79.6 µM) | COc1cc2c(cc1OC)-c1c(OC)c(OCc3ccccc3)cc3c1C(CC2)N(S(=O)(=O)c1ccc(C(C)(C)C)cc1)CC3 (stereo not given) | – | – | – | – | – | – | – | inactive | –
12.5 (≈ 21.9 µM) | 14.7 (≈ 25.6 µM) | – | – | – | – | COc1cc2c(cc1OC)-c1c(OC)c(OCc3ccccc3)cc3c1C(CC2)N(S(=O)(=O)c1ccccc1)CC3 (stereo not given) | inactive | ~3 | inactive | – | inactive | – | – | inactive | –
